Data taken from ChEMBL document CHEMBL1777667, “Synthesis and antibacterial activity of some binaphthyl-supported macrocycles containing a cationic amino acid” (2011).
Converted amounts (≈) assume the structure as drawn.

System: Staphylococcus aureus
Assay: Antibacterial activity against Staphylococcus aureus ATCC 6538P by two fold dilution method
Type: functional
Outline: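 Compounds dissolved in 10% methanol/water as stock, diluted in water, then serially twofold-diluted in LB across eight wells in triplicate. Overnight (14 h) LB culture grown at 37 °C, diluted 1 in 1,000 and added to wells. Media-only, no-compound and vancomycin controls were run. Operator was blinded. MIC read by eye as the concentration next to the first well of obvious growth.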

[1] = Staphylococcus aureus, ATCC 6538P, read-out: MIC

Work on `C=CCc1cc2ccccc2c(-c2c(OC)c(CC(NC(C)=O)C(=O)N[C@H](CCCNC(=N)N)C(=O)N[C@@H](CC=C)C(=O)OC)cc3ccccc23)c1OC` (some centres not stated) yielded an MIC [1] of 4 µg/mL (≈ 5.33 µM).
In the case of `C=CCc1cc2ccccc2c(-c2c(OC)c(CC(NC(C)=O)C(=O)N[C@@H](CCCNC(=N)N)C(=O)N[C@@H](CC=C)C(=O)OC)cc3ccccc23)c1OC` (some centres not stated), the MIC [1] is reported as 4 µg/mL (≈ 5.33 µM).
With `COC(=O)[C@@H]1C/C=C/Cc2cc3ccccc3c(c2OC)-c2c(OC)c(cc3ccccc23)CC(NC(C)=O)C(=O)N[C@H](CCCCNC(=O)OC(C)(C)C)C(=O)N1` (mixture of isomers) the MIC [1] was greater than 250 µg/mL.
`COC(=O)[C@@H]1C/C=C/Cc2cc3ccccc3c(c2OC)-c2c(OC)c(cc3ccccc23)CC(NC(C)=O)C(=O)N[C@H](CCCNC(=N)NS(=O)(=O)c2c(C)c(C)c3c(c2C)CCC(C)(C)O3)C(=O)N1` (mixture of isomers) showed an MIC [1] of 31 µg/mL.
`COC(=O)[C@@H]1C/C=C/Cc2cc3ccccc3c(c2OC)-c2c(OC)c(cc3ccccc23)CC(NC(C)=O)C(=O)N[C@@H](CCCCNC(=O)OCC2c3ccccc3-c3ccccc32)C(=O)N1` (mixture of isomers) gave an MIC [1] greater than 250 µg/mL.
`COC(=O)[C@@H]1C/C=C/Cc2cc3ccccc3c(c2OC)-c2c(OC)c(cc3ccccc23)CC(NC(C)=O)C(=O)N[C@@H](C)C(=O)N[C@@H](CCCCN)C(=O)N1.Cl` (mixture of isomers) was tested, and the MIC [1] was greater than 250 µg/mL.
Molecule `COC(=O)[C@@H]1CC=CCc2cc3ccccc3c(c2OC)-c2c(OC)c(cc3ccccc23)CC(NC(C)=O)C(=O)N[C@H](CCCCN)C(=O)N1.Cl` (mixture of isomers; 1) has an MIC of 16 µg/mL.
For `COC(=O)[C@@H]1CC=CCc2cc3ccccc3c(c2OC)-c2c(OC)c(cc3ccccc23)CC(NC(C)=O)C(=O)N[C@H](CCCCN)C(=O)N1.Cl` (mixture of isomers; 21), the MIC was 62 µg/mL.
In the case of `COC(=O)[C@@H]1C/C=C/Cc2cc3ccccc3c(c2OC)-c2c(OC)c(cc3ccccc23)CC(NC(C)=O)C(=O)N[C@H](CCCNC(=N)N)C(=O)N1.Cl` (mixture of isomers; 22), the MIC [1] is reported as 62 µg/mL.
In the case of `COC(=O)[C@@H]1C/C=C/Cc2cc3ccccc3c(c2OC)-c2c(OC)c(cc3ccccc23)CC(NC(C)=O)C(=O)N[C@H](CCCNC(=N)N)C(=O)N1.Cl` (mixture of isomers; 24), the MIC is reported as 62 µg/mL.
`COC(=O)[C@@H]1CC=CCc2cc3ccccc3c(c2OC)-c2c(OC)c(cc3ccccc23)CC(NC(C)=O)C(=O)N[C@H](CCCCN)C(=O)N1.Cl` (mixture of isomers; 25) gave an MIC of 31 µg/mL.
For `COC(=O)[C@@H]1CC=CCc2cc3ccccc3c(c2OC)-c2c(OC)c(cc3ccccc23)CC(NC(C)=O)C(=O)N[C@H](CCCCN)C(=O)N1.Cl` (mixture of isomers; 26), the MIC was 8 µg/mL.
